Experimental data taken from the array DNA melting data of Ke et al. (doi:10.1101/2024.01.08.574731).

Key:
[1] = melting temperature; fluorescence melt of hairpins on a sequencing array, two-state fit, raised by 9.35 °C to match UV melts; settings: sodium 0.088 M
How it was run: (§1)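 Melting temperature and folding enthalpy were obtained by bootstrapped two-state fitting. Fits used Cy3 fluorescence of library hairpins with annealed Cy3 and quencher oligos on a sequenced MiSeq flow cell, imaged in 50 mM Na-HEPES pH 8.0, 25 mM NaCl in 2.5 °C steps up to 60 °C and normalised to pre-quench Cy3 and control constructs. Four replicates were combined by inverse-variance weighting, and fitted temperatures were raised by 9.35 °C to match UV melts.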

[2] = folding enthalpy; higher = less favourable; fluorescence melt of hairpins on a sequencing array, two-state fit; settings: sodium 0.088 M
How it was run: as §1

Sequence	Tm [1] [°C]	folding enthalpy [2] [kcal/mol]
GCTCATCGAAAGATAAGC (((.(((....))).)))	39.6	-23.8
GGTCTCGGAAACGAAACC (((.(((....))).)))	39.2	-27.5
GCGACGCGAAAGCCGCGC (((..((....))..)))	67.1	-23.6
GCTCTCGAAAGAGCAAGC ((((((....)))..)))	42.9	-12.2
GCAAAGCGAAAGCCTTGC ((((.((....)).))))	53	-22.1
GCGGGGCGAAAGCCTTGC ((..(((....)))..))	58.4	-18
GATCACAACCGTGATC ((((((....))))))	57.2	-39.2
GGACTACGAAAGTAATCC (((.(((....))).)))	38.7	-33.4
CACTCGAAAGAGTG (((((....)))))	59.9	-24.4
GATCCTTGCAGGATC ((((((...))))))	57.9	-33.7
GATCAGTGTGCTGATC ((((((....))))))	56.6	-52.8
GAAGAGGAAACTCTTC ((((((....))))))	48.3	-34.2
GGGGGTGGAAACACTCCC (((.(((....))).)))	56.5	-37.6
GTGCTAGGAAACTAGCAC (((((((....)))))))	65	-49.4
GCCGACCCGAAAGGGGGC (((..(((....))))))	55.7	-18.4
GCCTTTACGAAAGTAGGC (((..(((....))))))	43.5	-28.7
GGCAGTGGAAACACCGCC (((.(((....))).)))	50.6	-27.1
GATCCAGTTTGGATC ((((((...))))))	52.6	-32.4
GATGGCGAAAGCCTTATC ((((((....)))..)))	25.9	-7.22
GCGCCATCGAAAGATCGC (((..(((....))))))	42.5	-24.3
GTCGAAACGAAAGTTGAC (((..(((....))))))	37.2	-18.5
GATCTCCTACGAGATC ((((((....))))))	52.4	-34.5
GGAACGTCGAAAGACTCC (((..(((....))))))	32.1	-11.7

Sequence	Tm [1] [°C]	folding enthalpy [2] [kcal/mol]
GCTCTGCGAAAGCCAAGC (((..((....))..)))	34.8	-13.9
CCAAGGAAACTTGG (((((....)))))	46	-20.3
GTTTCCCGAAAGGGAAC (((.(((....))))))	50.6	-14.1
GAGGCCGGAAACAGCCTC (((((.(....).)))))	50.2	-27.5
GCTCGTACGAAAGTAAGC (((..(((....))))))	39.3	-4.48
GGCGTCGGAAACGATGCC (((.(((....))).)))	65.7	-38.2
GCCTTACGAAAGTAGGC (((.(((....))))))	54.2	-29.1
GATTAGCCGAAAGGCATC (((..(((....))))))	28.5	-7.43
GATACACCGAAAGGTATC (((..(((....))))))	30.3	-13.2
GCATTGCGAAAGCAACGC ((.((((....)))).))	60.4	-26.7
GGCTGCCCGAAAGGGGCC (((..(((....))))))	47.6	-13.7
GCGGCATCCCGC ((((....))))	56.4	-20.7
GGTAACCGAAAGGTAACC (((.(((....))).)))	50.8	-20.8
GATCATATGGATGATC ((((((....))))))	46.1	-28.1
GAAATACGAAAGTAGTTC (((.(((....))).)))	42.1	-26.7
GCACGATCGAAAGATTGC (((..(((....))))))	31.7	-18.7
GGCTAAGGAAACTTAGCC (((((((....)))))))	60.8	-37.7
GGATGAGGAAACTCATCC (((((((....)))))))	63.1	-43.5
GATCCTCCGGAGGATC ((((((....))))))	55.1	-29.5
GGAGCCGAAAGGCCCTCC ((((((....)))..)))	64.6	-12.8
GATCATTTTTATGATC ((((((....))))))	49.1	-40
GCCAACGAAAGTTTGGC ((((((....))).)))	54.6	-34.1
GATCCGGTGTCGGATC ((((((....))))))	57.6	-37.2

Sequence	Tm [1] [°C]	folding enthalpy [2] [kcal/mol]
GAACTACGAAAGTATTTC (((.(((....))).)))	32.7	-13.6
GACGATGGAAACACCGTC ((((.((....)).))))	45.4	-29.6
GACCGTGGAAACATGGTC ((((.((....)).))))	54.2	-43.2
GATCTCAACTGAGATC ((((((....))))))	52.1	-44.1
GATCCTGGACAGGATC ((((((....))))))	57.5	-36.4
GGCCCCCGAAAGGGAGCC (((.(((....))).)))	66.8	-27.1
GGTAGTGGAAACGCTATC (.(((.(....).))).)	30.8	-15.7
GGTATGGGAAACTGTACC ((((..(....)..))))	36.1	-21.9
GTATCCGAAAGGATTAC ((((((....))).)))	41	-13.7
GATCACGTGGTGATC ((((((...))))))	56.5	-46.3
GCATTGACGAAAGTCTGC (((..(((....))))))	38.9	-16.5
GTCAGTGGAAACACCGAC (((.(((....))).)))	40.4	-26.9
CAGACGAAAGTCTG (((((....)))))	61.9	-24.4
GCAAGTCGAAAGACTGC (((.(((....))))))	57.1	-25.8
GCCCGCACGAAAGTGGGC (((..(((....))))))	57.4	-24
GGCGCGCCGAAAGGCGCC (((..(((....))))))	44.5	-4.97
GGATAACCGAAAGGTTCC (((..(((....))))))	32.4	-14.1
GAATCCGAAAGGAGATTC ((((((....)))..)))	36.4	-18.7
GGCCCGCGAAAGCGAGCC (((.(((....))).)))	67.2	-31.3
GCTTACGAAAGTAGAAGC ((((((....)))..)))	38.2	-24.3
GGCTATGGAAACGTAGCC (((((.(....).)))))	52.6	-46
GGACGCGGAAACGCGTTC (.(((((....))))).)	62.2	-16.6
GGATTCTCGAAAGAGTCC (((..(((....))))))	33.5	-22.7

Sequence	Tm [1] [°C]	folding enthalpy [2] [kcal/mol]
GGTCCGCGAAAGCGACC (((.(((....))))))	62.4	-16.8
GTAGCGCCGAAAGGCTAC (((..(((....))))))	36.3	-12.4
GCTCGAGGAAACCCGAGC (((((.(....).)))))	54.3	-30.9
GTCGACGAAAGTCATGAC ((((((....)))..)))	40.7	-15.6
GCTTTACGAAAGTAGAGC (((.(((....))).)))	49.4	-38.9
GATCCTTGCGAGGATC ((((((....))))))	54.8	-49.1
GCGTAGTCGAAAGACCGC (((..(((....))))))	52	-28.9
GATCATGGAAACATGGTC ((.((((....)))).))	46.6	-25.8
GCGCGTGGAAACACGTGC ((.((((....)))).))	64.1	-52.1
GATCACCATCGTGATC ((((((....))))))	54.5	-31.8
GGCTCCCGAAAGGGGCC (((.(((....))))))	68	-30.1
GATCAACAATTTGATC ((((((....))))))	38	-26.8
GCATTCGAAAGAACTGC ((((((....))).)))	34.9	-28.2
GGGCCCGAAAGGGCACCC ((((((....)))..)))	65	-9.72
GAGCAACGAAAGTTCCTC (((.(((....))).)))	32.3	-13.6
GATCAGAAGCCTGATC ((((((....))))))	47.1	-31.7
GCCGCCGGAAACGGCGAC (.(((((....))))).)	60.9	-10.6
GCCAATCGAAAGATGGC (((.(((....))))))	55.4	-35.5
GATCATACGGATGATC ((((((....))))))	47.1	-39.6
GCTAGCGGAAACGCTAAC (.(((((....))))).)	40	-12.7
GCAAGTACGAAAGTATGC (((..(((....))))))	33.4	-19
GAGGCCGAAAGGCTTCTC ((((((....)))..)))	54.9	-19.1
GGTATCGGAAACGATGTC (..((((....))))..)	31.9	-18.5
